Test results from ChEMBL document CHEMBL1138199, “Identification of compounds with anti-West Nile Virus activity” (J Med Chem, 2006).

Key:
West Nile virus [1] = experiment: Inhibition of West Nile viral Rluc-Neo-Rep in BHK21 cell line; type: functional, organism-based; conditions: BHK-21
In short: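 BHK-21 cell line stably carrying Rluc-Neo-Rep replicon; inhibition read as suppression of Renilla luciferase signal. Initial screen at 30 µM, 1% DMSO final; EC50 (µM) then determined.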

West Nile virus [2] = experiment: Activity against West Nile virus RlucRep RNA translation in BHK21 cells at 100 uM, 2 hr post transfection; type: functional, BHK-21
In short: (§1)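 BHK cells transfected with WN RlucRep RNA (transient replicon), incubated with compound at 33 or 100 µM; luciferase read at 2, 4 and 72 h post-transfection. 2 and 4 h signals report viral translation, 72 h reports RNA synthesis. Activity given as percent of luciferase signal versus mock-treated transfection; average of two to three experiments.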

West Nile virus [3] = experiment: Activity against West Nile virus RlucRep RNA translation in BHK21 cells at 33 uM, 4 h post transfection; type: functional, BHK-21; in short: as §1
West Nile virus [4] = experiment: Activity against West Nile virus RlucRep RNA translation in BHK21 cells at 100 uM, 4 hr post transfection; type: functional, BHK-21; in short: as §1
West Nile virus [5] = experiment: Activity against West Nile virus RlucRep RNA synthesis in BHK21 cells at 33 uM, 72 hr post transfection; type: functional, BHK-21; in short: as §1
West Nile virus [6] = experiment: Activity against West Nile virus RlucRep RNA synthesis in BHK21 cells at 100 uM, 72 h post transfection; type: functional, BHK-21; in short: as §1
BHK-21 [7] = experiment: Cytotoxicity against BHK21 cell line by MTT assay; type: functional; conditions: Mesocricetus auratus
In short: (§2)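 MTT cytotoxicity assay run in BHK-21 and Vero cells on compounds giving >50% Rluc inhibition in the primary screens; CC50 reported in µM.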

[8] = Therapeutic index (CC50/EC50) in BHK21 cells; type: cell-based, BHK-21; conditions: hamster, read-out: Ratio CC50/EC50
In short: (§3)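 TI computed as CC50/EC50, using MTT CC50 and replicon EC50 in BHK-21 cells, or MTT CC50 and Rluc-FL-WNV EC50 in Vero cells.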

West Nile virus [9] = experiment: Inhibition of Rluc-FL-WNV replicon in Vero cells; type: functional, organism-based
In short: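 Vero cells infected with full-length WNV carrying Renilla luciferase reporter (Rluc-FL-WNV), covering entry, replication and assembly; inhibition read as suppression of luciferase signal. Compounds first screened at 30 µM in 1% DMSO final, then EC50 (µM) determined.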

Vero [10] = experiment: Cytotoxicity against Vero cells by MTT assay; type: functional; conditions: Chlorocebus sabaeus; in short: as §2
[11] = Therapeutic index (CC50/EC50) in Vero cells; type: cell-based; conditions: monkey, read-out: Ratio CC50/EC50; in short: as §3
BHK-21 [12] = experiment: Inhibition of West Nile virus VLP replicon in BHK21 cell line; type: functional, cell-based; conditions: Mesocricetus auratus
In short: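 Naive BHK-21 cells infected with virus-like particles, made by expressing WNV structural proteins in cells carrying the Rluc-Neo-Rep replicon, which package replicon RNA. This captures entry and replication but not assembly. Inhibition is read as suppression of Renilla luciferase signal. Compounds were given in 1% DMSO final, and EC50 is in µM.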

Vero [13] = experiment: Inhibition of West Nile viral Rluc-Neo-Rep in Vero cells; type: functional, cell-based; conditions: Chlorocebus sabaeus
In short: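 Vero cells containing the Rluc-Neo-Rep replicon, used to check cell-line dependence; inhibition measured as suppression of Renilla luciferase signal, EC50 in µM.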

West Nile virus [14] = experiment: Activity against West Nile virus RlucRep RNA translation in BHK21 cells at 33 uM, 2 hr post transfection; type: functional, BHK-21; in short: as §1
West Nile virus [15] = experiment: Inhibition of West Nile virus in vero cells at 11 uM; values are per cent of control
West Nile virus [16] = experiment: Inhibition of West Nile virus in Vero cells at 33 uM; values are per cent of control
West Nile virus [17] = experiment: Inhibition of West Nile virus in Vero cells at 0.4 uM; values are per cent of control
West Nile virus [18] = experiment: Inhibition of West Nile virus in Vero cells at 1.2 uM; values are per cent of control
West Nile virus [19] = experiment: Inhibition of West Nile virus in Vero cells at 3.7 uM; values are per cent of control
West Nile virus [20] = experiment: Inhibition of West Nile virus in Vero cells at 100 uM; values are per cent of control

Work on O=C(Cc1ccc(Cl)cc1)N1N=C(c2cccs2)CC1c1ccc([N+](=O)[O-])cc1 (stereo not given) yielded an EC50 (West Nile virus [1]) of 11 µM, an Activity (West Nile virus [2]) of 81% and an Activity (West Nile virus [3]) of 92%. For the same molecule, the Activity (West Nile virus [4]) was 93%, the Activity (West Nile virus [5]) was 12% and the Activity (West Nile virus [6]) was 16%. It also gave a CC50 (BHK-21 [7]) greater than 300 µM, a selectivity ratio [8] greater than 27 and an EC50 (West Nile virus [9]) of 25 µM. The CC50 (Vero [10]) was greater than 300 µM, the selectivity ratio [11] was greater than 12 and the EC50 (BHK-21 [12]) was 8 µM. For the same molecule, the EC50 (Vero [13]) was 7 µM, the Activity (West Nile virus [14]) was 80% and the remaining activity at 11 µM (West Nile virus [15]) was 55%. It also gave a remaining activity at 33 µM (West Nile virus [16]) of 23%, a remaining activity at 0.4 µM (West Nile virus [17]) of 100% and a remaining activity at 1.2 µM (West Nile virus [18]) of 92%. For the same molecule, the remaining activity at 3.7 µM (West Nile virus [19]) was 90% and the remaining activity at 100 µM (West Nile virus [20]) was 23%.
